Consider three molecules from ChEMBL document CHEMBL1132562, “Ajoene is an inhibitor and subversive substrate of human glutathione reductase and Trypanosoma cruzi trypanothione reductase: crystallographic, kinetic, and spectroscopic studies” (J Med Chem, 1999).

The source made the active and inactive calls. The calls are words filed in the database; no cut-off is given here.

Assay [1] addresses Trypanothione reductase (Trypanosoma cruzi) (UniProt P28593). Put plainly: Percent inhibition of Trypanothione reductase (TR) with 200 uM (E)-ajoene in the presence of NADPH at 37 C. An outline of the steps: (§1)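 T. cruzi TR (0.4–1.0 U in 200 μL) incubated at 37 °C with 200 μM NADPH and 200 μM ajoene for up to 60 min. Aliquots assayed for residual activity: 100 μM NADPH, 120 μM trypanothione disulfide, Hepes pH 7.5, 340 nm decrease.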

Assay [2] concerns the target T1, Glutathione reductase, mitochondrial (Homo sapiens) (UniProt P00390).
T1 sequence (whole entry): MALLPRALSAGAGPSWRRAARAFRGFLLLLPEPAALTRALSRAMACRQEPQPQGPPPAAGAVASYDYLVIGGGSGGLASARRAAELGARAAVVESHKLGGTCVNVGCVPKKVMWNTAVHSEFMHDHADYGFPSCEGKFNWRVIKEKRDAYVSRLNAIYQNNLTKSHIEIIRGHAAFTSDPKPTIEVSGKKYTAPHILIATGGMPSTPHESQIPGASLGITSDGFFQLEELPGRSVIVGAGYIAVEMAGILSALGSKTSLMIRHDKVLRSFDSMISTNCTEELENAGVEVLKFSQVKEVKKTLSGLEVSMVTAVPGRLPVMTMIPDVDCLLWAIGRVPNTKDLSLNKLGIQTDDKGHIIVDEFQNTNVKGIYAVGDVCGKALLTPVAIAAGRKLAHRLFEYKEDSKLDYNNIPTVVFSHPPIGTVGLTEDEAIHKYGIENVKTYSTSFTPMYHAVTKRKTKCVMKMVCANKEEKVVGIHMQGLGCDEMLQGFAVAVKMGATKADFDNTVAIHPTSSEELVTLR
Put plainly: Kcat value determined against human Glutathione reductase (GR) by reduction of cytochrome c in the presence of GSH. An outline of the steps: (§2)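 1–2 U human GR preincubated 2 min at 25 °C with 200 μM NADPH and 25 μM horse heart cytochrome c in assay buffer, pH 7.5. Reaction started with 200 μM ajoene or DATS. Cytochrome c reduction followed at 550 nm (ε 19.1 mM⁻¹ cm⁻¹). Controls without enzyme. Superoxide tested by adding superoxide dismutase.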

For assay [3], the target named is Trypanothione reductase (Trypanosoma cruzi) (UniProt P28593). Put plainly: kcat/Km value determined against Trypanothione reductase (TR) by oxidation of NADPH. An outline of the steps: (§3)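 T. cruzi trypanothione reductase, recombinant, with NADPH and ajoene as substrate in TR assay buffer (40 mM Hepes, 1 mM EDTA, pH 7.5) at 25 °C. NADPH oxidation followed as absorbance decrease at 340 nm. Controls held only NADPH and enzyme, giving the intrinsic oxidase activity.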
Trypanothione reductase (Trypanosoma cruzi), sequence (P28593 whole entry, looked up): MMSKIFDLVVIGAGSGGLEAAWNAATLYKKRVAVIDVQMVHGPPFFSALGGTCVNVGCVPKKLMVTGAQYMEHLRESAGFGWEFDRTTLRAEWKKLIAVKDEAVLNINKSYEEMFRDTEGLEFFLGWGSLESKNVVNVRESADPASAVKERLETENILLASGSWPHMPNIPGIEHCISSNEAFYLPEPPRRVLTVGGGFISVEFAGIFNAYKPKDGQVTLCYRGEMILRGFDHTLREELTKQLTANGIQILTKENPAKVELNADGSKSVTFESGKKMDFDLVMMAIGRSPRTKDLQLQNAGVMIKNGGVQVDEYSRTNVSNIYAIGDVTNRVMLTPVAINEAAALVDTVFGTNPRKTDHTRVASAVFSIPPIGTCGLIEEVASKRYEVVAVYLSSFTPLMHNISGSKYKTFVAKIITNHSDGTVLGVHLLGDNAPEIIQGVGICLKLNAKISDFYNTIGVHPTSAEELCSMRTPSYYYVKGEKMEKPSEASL

Assay [4] concerns the target T1, Glutathione reductase, mitochondrial (Homo sapiens). Put plainly: Kcat value determined against human Glutathione reductase (GR) by reduction of cytochrome c. Put shortly: as §2
The target is the same in assay [5]. Put plainly: Percent inhibition of 0.3 uM (E)-ajoene in the presence of NADPH for 15 min at 37 C. Put shortly:
(§4)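 GR (0.4–1.0 U in 200 μL; 0.3 μM) incubated at 37 °C in GR assay buffer, pH 6.9, with 200 μM NADPH (or without) and 12.5–200 μM ajoene. Ethanol replaced inhibitor in controls. 2-μL aliquots taken over time were assayed for remaining activity in a standard GR assay: 100 μM NADPH, 1 mM GSSG, 340 nm, 25 °C.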

The target is the same in assay [6]. Put plainly: Kcat value determined against human Glutathione reductase (GR) by oxidation of NADPH. Put shortly:
(§5)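 Recombinant human glutathione reductase in GR assay buffer (phosphate, 200 mM KCl, 1 mM EDTA, pH 6.9) at 25 °C with 150 μM NADPH and ajoene or DATS as substrate. NADPH consumption read at 340 nm. Where GSH is present, it is added to the mixture. Controls held NADPH and enzyme only (intrinsic oxidase activity).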

Assay [7] has the same target. Put plainly: Percent inhibition of 0.3 uM (E)-ajoene in the absence of NADPH for 15 min at 37 C; NI=No Inhibition. Put shortly: as §4
In assay [8] the target is Trypanothione reductase (Trypanosoma cruzi) (UniProt P28593). Put plainly: kcat/Km value determined against Trypanothione reductase (TR). Put shortly: as §3
Assay [9] has as its target T1, Glutathione reductase, mitochondrial (Homo sapiens). Put plainly: kcat/Km value determined against human Glutathione reductase (GR) by oxidation of NADPH. An outline of the steps:
as §5

Assay [10] shares this target. Put plainly: Kcat value determined against human Glutathione reductase (GR) by oxidation of NADPH in the presence of GSH. An outline of the steps:
as §5

The target is the same in assay [11]. Put plainly: kcat/Km value determined against human Glutathione reductase (GR). An outline of the steps: as §5
The target in assay [12] is Trypanothione reductase (Trypanosoma cruzi) (UniProt P28593). Put plainly: Kcat value determined against Trypanothione reductase (TR) by oxidation of NADPH. Put shortly:
as §3

Assay [13] has as its target T1, Glutathione reductase, mitochondrial (Homo sapiens). Put plainly: Percent inhibition of 0.3 uM (Z)-ajoene in the presence of NADPH for 15 min at 37 C. An outline of the steps: as §4
For assay [14] the target is unchanged. Put plainly: Percent inhibition of 0.3 uM (Z)-ajoene in the absence of NADPH for 15 min at 37 C; NI=No Inhibition. Put shortly:
as §4

Assay [15] deals with Trypanothione reductase (Trypanosoma cruzi) (UniProt P28593). Put plainly: Percent inhibition of Trypanothione reductase (TR) with 200 uM (Z)-ajoene in the presence of NADPH at 37 C. An outline of the steps: as §1

Regarding `C=CCSS/C=C/C[S+]([O-])CC=C` (centres undefined), the inhibition in assay [1] and in assay [5] was 50% in each case. In addition, the k cat in assay [2] stood at 0.32 s⁻¹; in [4], 0.1 s⁻¹; in assay [6], 0.34 s⁻¹; in assay [10], 1.47 s⁻¹; in assay [12] it was 0.67 s⁻¹. Also, the k cat/Km was determined as 335 M⁻¹ s⁻¹ in assay [3], 340 M⁻¹ s⁻¹ in assay [8], 425 M⁻¹ s⁻¹ in assay [9] and 680 M⁻¹ s⁻¹ in [11]. In addition, the inhibition (commonly the drop in the measured response relative to a control, in per cent) in assay [7] is “inactive”.
For the molecule `C=CCSSSCC=C`, the k cat in assay [6] was determined as 0.16 s⁻¹. Besides, the k cat/Km in [9] was found to be 1000 M⁻¹ s⁻¹.
Consider `C=CCSS/C=C\C[S+]([O-])CC=C` (centres undefined), for which the k cat/Km amounted to 335 M⁻¹ s⁻¹ in [3], 340 M⁻¹ s⁻¹ in [8], 6840 M⁻¹ s⁻¹ in [9] and 6800 M⁻¹ s⁻¹ in assay [11]. Moreover, the k cat in assay [4] is 0.06 s⁻¹; in assay [6], 2.6 s⁻¹; in assay [12] it was 0.67 s⁻¹. Besides, the inhibition in assay [13] amounted to 50%; in assay [15], 40%. The inhibition result in assay [14] is “inactive”.
